Measured values taken from ChEMBL document CHEMBL4038311, “An Ursolic Acid Derived Small Molecule Triggers Cancer Cell Death through Hyperstimulation of Macropinocytosis” (J Med Chem, 2017).
pIC50: −log10 of the molar value. Activity calls are given as the source filed them. The calls are words filed in the database; no cut-off is given here.

Tests used:
HepG2 = test: Anticancer activity against human HepG2 cells assessed as cell viability after 48 hrs by CCK8 assay; assay type: functional, cell-based; conditions: HepG2, 48 h
How it was run: (§1)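 Seeded at 1000 cells/well in DMEM with 10% FBS at 37 °C, 5% CO2, overnight pre-incubation. Serial dilutions from a 100 mM DMSO stock gave final 0–50 µM, with 48 h exposure. CCK-8 read at 450 nm. IC50 fitted against DMSO control, given with s.d., n = 3 independent experiments.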

HT-1080 [1] = test: Anticancer activity against human HT1080 cells assessed as cell viability after 48 hrs by CCK8 assay; assay type: functional, cell-based; conditions: HT-1080, 48 h; how it was run: as §1
MCF7 = test: Anticancer activity against human MCF7 cells assessed as cell viability after 48 hrs by CCK8 assay; assay type: functional, cell-based; conditions: MCF7, 48 h; how it was run: as §1
HT-1080 [2] = test: Anticancer activity against human HT1080 cells assessed as vacuole formation at 20 uM after 24 hrs by phase contrast microscopic analysis; assay type: functional, cell-based
[3] = Cytotoxicity against HDF assessed as cell viability at 20 uM after 24 to 48 hrs by CCK8 assay relative to control; assay type: cell-based; conditions: human, HDF cells; read-out: Activity
How it was run: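 C2C12 or HDF cells, seeded at 5000/well, given 20 µM or 0.1% DMSO for 24 h or 48 h. CCK-8 absorbance read at 450 nm, relative to DMSO control. Six parallel wells, at least three independent repeats.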

C2C12 = test: Cytotoxicity against mouse C2C12 cells assessed as vacuole formation at 20 uM after 24 hrs by phase contrast microscopic analysis relative to control; assay type: cell-based; conditions: c2c12, 24 h
How it was run: (§2)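 C2C12 or HDF cells given 20 µM or 0.1% DMSO for 24 h, then imaged live by phase-contrast microscopy.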

[4] = Cytotoxicity against HDF assessed as vacuole formation at 20 uM after 24 hrs by phase contrast microscopic analysis relative to control; assay type: cell-based; conditions: human; how it was run: as §2
HeLa [5] = test: Anticancer activity against human HeLa cells assessed as reduction in colony formation after 48 hrs by Giemsa staining-based assay; assay type: functional, cell-based
How it was run: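 HeLa cells exposed 48 h to 15, 20 or 25 µM, then reseeded at 500 cells/well in six-well plates. After 15 days, colonies fixed in methanol, stained with Giemsa, photographed and counted.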

HeLa [6] = test: Induction of apoptosis in human HeLa cells assessed as increase in cleaved caspase-3 levels at 30 to 100 uM after 48 hrs by Western blot analysis; assay type: functional, cell-based
How it was run: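 HeLa given indicated concentrations. RIPA lysates, BCA-quantified, SDS-PAGE and PVDF transfer. Anti-caspase-3 or anti-PARP1 applied overnight at 4 °C after 1 h 5% milk block, secondary 2 h at RT. Infrared imaging, GAPDH as loading control.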

HeLa [7] = test: Anticancer activity against human HeLa cells assessed as decrease in cell viability at 20 uM preincubated cells with Z-VAD-FMK for 1 hr followed by compound addition measured after 48 hrs by CCK8 assay; assay type: functional, cell-based
How it was run: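 HeLa cells pretreated 1 h with 50 µM z-VAD-FMK, then given the compound. Viability read after 48 h by CCK-8 (450 nm), with DMSO-treated wells as control.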

HeLa [8] = test: Induction of autophagy in human HeLa cells assessed as conversion of LC3-1 to LC3-2 at 15 to 25 uM after 24 hrs by Western blot analysis; assay type: functional, cell-based
How it was run: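 HeLa given indicated concentrations or 0.1% DMSO for 24 h. RIPA lysates, BCA-normalized, SDS-PAGE and PVDF transfer. Probed with anti-LC3 (overnight, 4 °C) after 5% milk block, infrared detection, GAPDH for normalization.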

HeLa [9] = test: Induction of autophagy in human HeLa cells assessed as LC3-2 accumulation at 20 uM preincubated cells with 3-MA followed by compound addition measured after 24 hrs by Western blot analysis; assay type: functional, cell-based
How it was run: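 HeLa pretreated 1 h with or without 3-MA, then 20 µM for 24 h. Lysed in RIPA with protease inhibitors, protein by BCA, SDS-PAGE onto PVDF. Blocked 5% milk, anti-LC3 overnight at 4 °C, secondary 2 h at RT. Infrared imaging, GAPDH loading control.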

HeLa [10] = test: Anticancer activity against human HeLa cells assessed as decrease in cell viability at 20 uM preincubated cells with 3-MA followed by compound addition measured after 24 to 48 hrs by CCK8 assay; assay type: functional, cell-based
How it was run: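 HeLa cells pretreated 1 h with or without 3-MA, then exposed to 20 µM or 0.1% DMSO for 24 h or 48 h. Viability by CCK-8 absorbance at 450 nm.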

HeLa [11] = test: Induction of autophagy in human HeLa cells assessed as cytosolic autophagosomes formation at 20 uM after 24 hrs by transmission electron microscopic analysis; assay type: functional, cell-based
How it was run: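 HeLa exposed to 20 µM for 24 h, then fixed, dehydrated and resin-embedded. Ultrathin sections on copper grids stained with uranyl acetate and lead citrate, then examined by TEM.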

HeLa [12] = test: Induction of macropinocytosis-like cytosolic vacuolization in human HeLa cells at 20 uM measured within 4 hrs by time lapse phase contrast microscopic analysis; assay type: functional, cell-based
How it was run: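 HeLa plated at 50,000 per glass-bottom dish, pre-incubated overnight, then given 20 µM in a live-cell chamber (37 °C, 5% CO2). Phase-contrast frames captured every 90 sec.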

HeLa [13] = test: Induction of methuosis in human HeLa cells assessed as increase in vacuole formation preincubated cells with vacuolar-type H+-ATPase inhibitor Baf-A1 for 1 hr followed by compound addition measured after 24 hrs by phase contrast microscopic analysis; assay type: functional, cell-based
How it was run: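 HeLa cells (DMEM, 10% FBS, penicillin/streptomycin, 37 °C, 5% CO2) were given 100 nM bafilomycin A1 for 1 h before compound addition. Vacuole formation was then scored by phase-contrast imaging of live cells.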

HeLa [14] = test: Induction of methuosis in human HeLa cells assessed as decrease in cell viability preincubated cells with vacuolar-type H+-ATPase inhibitor Baf-A1 for 1 hr followed by compound addition measured after 48 hrs by CCK8 assay; assay type: functional, cell-based
How it was run: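 HeLa incubated 1 h with 100 nM Baf-A1 before compound addition. Viability measured by CCK-8 at 450 nm against DMSO control.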

HeLa [15] = test: Induction of methuosis in human HeLa cells assessed as decrease in cell viability preincubated cells with actin inhibitor cytochalasin D for 1 hr followed by compound addition measured after 48 hrs by CCK8 assay; assay type: functional, cell-based
HeLa [16] = test: Induction of methuosis in human HeLa cells assessed as increase in vacuole formation preincubated cells with dynamin inhibitor dynasore for 1 hr followed by compound addition measured after 24 hrs by phase contrast microscopic analysis; assay type: functional, cell-based
How it was run: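 HeLa cells grown in DMEM with 10% FBS, 100 U/ml penicillin and 100 µg/ml streptomycin at 37 °C, 5% CO2 humidified air. The inhibitor was added before compound exposure. Vacuolization was judged in live cells by phase-contrast microscopy.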

HeLa [17] = test: Induction of methuosis in human HeLa cells assessed as decrease in cell viability at 20 uM preincubated with macropinocytosis inhibitor EIPA for 30 mins followed by compound addition measured after 24 to 72 hrs by CCK8 assay; assay type: functional, cell-based
How it was run: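 HeLa pretreated 30 min with or without 50 µM EIPA, then given 20 µM or DMSO. CCK-8 viability read at the indicated times.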

With `C[C@H]1[C@H](C)CC[C@]2(C(=O)O)CC[C@]3(C)C(=CC[C@@H]4[C@@]5(C)Cc6cnn(-c7ccc(C#N)cc7)c6C(C)(C)[C@@H]5CC[C@]43C)[C@H]12` the pIC50 (HepG2) was 4.78, the pIC50 (HT-1080 [1]) was 4.76 and the pIC50 (MCF7) was 4.75. The Activity (HT-1080 [2]) was “Active”, the viability at 20 µM [3] was 28% and the Activity (C2C12) was “Toxic”. For the same compound, the Activity [4] was “Toxic”, the Activity (HeLa [5]) was “Dose-dependent effect” and the Activity (HeLa [6]) was “Active”. The Activity (HeLa [7]) was “Active”, the Activity (HeLa [8]) was “Active” and the Activity (HeLa [9]) was “inactive”. The Activity (HeLa [10]) was “Active”, the Activity (HeLa [11]) was “inactive” and the Activity (HeLa [12]) was “Active”. For the same compound, the Activity (HeLa [13]) was “inactive”, the Activity (HeLa [14]) was “inactive” and the Activity (HeLa [15]) was “inactive”. For the same compound, the Activity (HeLa [16]) was “inactive” and the Activity (HeLa [17]) was “inactive”.
